For data set [1], the target named is T1, Gonadotropin-releasing hormone receptor (Homo sapiens, UniProt P30968).
T1 sequence (P30968 whole entry): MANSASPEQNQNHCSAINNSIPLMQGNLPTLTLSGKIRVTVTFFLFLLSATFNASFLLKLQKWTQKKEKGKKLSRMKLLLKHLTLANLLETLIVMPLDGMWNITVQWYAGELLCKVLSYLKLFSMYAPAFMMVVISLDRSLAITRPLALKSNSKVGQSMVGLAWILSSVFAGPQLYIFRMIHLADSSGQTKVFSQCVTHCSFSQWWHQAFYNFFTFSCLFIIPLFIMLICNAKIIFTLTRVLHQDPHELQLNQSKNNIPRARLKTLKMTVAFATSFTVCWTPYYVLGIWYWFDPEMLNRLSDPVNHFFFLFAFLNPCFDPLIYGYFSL
Kind of data set: Antagonist activity at N-terminal FLAG-tagged human full-length GnRHR expressed in HEK293T cells assessed as inhibition of GnRH-induced calcium mobilization preincubated for 15 mins followed by agonist addition by FLIPR assay. The format is functional, cell-based.

A short description of data set [2]: Thermodynamic solubility of compound in simulated gastric fluid at pH 1.2 after 24 hrs by LC-QTOFMS analysis. The format is physicochemical. Conditions: simulated gi fluid, pH 1.2, 24 h. In outline:
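Solid sample was suspended in 450 uL of buffer to about 2 mg/mL and shaken at 200 RPM for 24 h at ambient temperature (22.6-25.0 °C). The suspension was filtered, and the filtrate was diluted as needed (undiluted up to 10000x). Filtrate was quantified by LC-QTOFMS against a calibration curve prepared from a 10 mM DMSO stock. Two reference standards were run in triplicate in each medium.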

Where only a bound is given, the exact number is not on record here.

With `CC(C)(C)c1ccc(-c2nc3c(N4CCN(Cc5cn(CCF)nn5)CC4)cccc3[nH]2)cc1`, in data set [1], the concentration for half-maximal inhibition (IC50) is 0.794 µM and the Ki worked out at 0.0138 µM. This compound registered a Therm_solubility in data set [2] of 2.098 µg/mL.

Consider `CC(C)(C)c1ccc(-c2nc3c(N4CCN(Cc5cn([C@@H]6O[C@H](CO)[C@@H](O)[C@H](O)[C@H]6O)nn5)CC4)cccc3[nH]2)cc1`, for which, in data set [1], the IC50 was above 10 µM and the Ki was above 1 µM.

As for `CC(C)(C)c1ccc(-c2nc3c(N4CCN(Cc5cccc6nccnc56)CC4)cccc3[nH]2)cc1`, in data set [1], the IC50 is 0.631 µM and the Ki stood at 0.0122 µM.

For `CC(C)(C)c1ccc(-c2nc3c(N4CCN(Cc5cn(-c6ccc(F)cc6)nn5)CC4)cccc3[nH]2)cc1`, in data set [1], the IC50 is 20 µM and the Ki is 0.41 µM.

Take `CC(C)(C)c1ccc(-c2nc3c(N4CCN(Cc5cn(-c6nc7ccccc7[nH]6)nn5)CC4)cccc3[nH]2)cc1`: in data set [1], the half-maximal inhibitory concentration (IC50) was 5.01 µM and the Ki is 0.104 µM.

As for `CC(C)(C)OC(=O)N[C@@H](Cn1cc(CN2CCN(c3cccc4[nH]c(-c5ccc(C(C)(C)C)cc5)nc34)CC2)nn1)C(=O)O`, in data set [1], the half-maximal inhibitory concentration (IC50) was 10 µM and the Ki amounted to 0.186 µM.

Consider `CC(=O)N[C@@H]1[C@@H](OC(C)=O)[C@H](OC(C)=O)[C@@H](COC(C)=O)O[C@H]1n1cc(CN2CCN(c3cccc4[nH]c(-c5ccc(C(C)(C)C)cc5)nc34)CC2)nn1`, for which, in data set [1], the half-maximal inhibitory concentration (IC50) is 7.94 µM and the Ki came to 0.157 µM.

On to `C#CCN1CCN(c2cccc3[nH]c(-c4ccc(C(C)(C)C)cc4)nc23)CC1`, for which, in data set [1], the half-maximal inhibitory concentration (IC50) was 20 µM and the inhibitory constant (Ki) was found to be 0.395 µM.

Turning to `COc1cc(OC)c(NC(=O)c2ccc(Cc3cc4c(cc3C)C(C)(C)CCC4(C)C)o2)c(OC)c1`, in data set [1], the IC50 was 1 µM and the inhibition constant Ki worked out at 0.019 µM.

On to `CC(C)(C)c1ccc(-c2nc3c(N4CCN(CCF)CC4)cccc3[nH]2)cc1`, for which, in data set [1], the IC50 is 12.6 µM and the Ki stood at 0.254 µM.

In general, IC50 refers to the concentration at which inhibition is half-maximal. In general, Ki refers to a measure of affinity in units of concentration, obtained from inhibition or displacement.

The values above are taken from ChEMBL document CHEMBL4261559, “Small molecule piperazinyl-benzimidazole antagonists of the gonadotropin-releasing hormone (GnRH) receptor” (Medchemcomm, 2017).
